Among the data in ChEMBL document CHEMBL4196091 (Eur J Med Chem, 2018) are Activity and IC50 values, retold here.

Active and inactive are the calls of the source. The calls are words filed in the database; no cut-off is given here. Where only a bound is given, the exact number is not on record here.

The test system of experiment [1] is HT-29. The experiment can be described thus: Downregulation of c-Myc gene expression in human HT-29 cells assessed as c-Myc mRNA level at 9 nM after 48 hrs by RT-PCR method (reference value: 100%). The class given is functional. The method, boiled down:
(§1)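 HT-29 cells were taken at 70–80% confluence and seeded at 1.5 x 10^5 per well. After 24 h they were exposed to compound for 48 h. Total RNA was isolated and TaqMan RT-qPCR run for VEGF-A, c-MYC and hTERT, normalized to β-actin. Expression is given as percent of DMSO control, with at least three measurements and one-sample t-tests.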

The subject of experiment [2] is A549. The experiment can be described thus: Antiproliferative activity against human A549 cells after 2 days by MTT assay. In kind it is functional, cell-based. The conditions noted are these: A549, 48 h.
Experiment [3] deals with HT-29. Description: Inhibition of VEGF protein secretion in human HT-29 cells assessed as VEGF protein level at 9 nM after 48 hrs by ELISA (reference value: 100%). The class given is functional. Also on record: scale not given: the % may be the effect or the level left.
Experiment [4] deals with HT-29. The experiment can be described thus: Downregulation of VEGF gene expression in human HT-29 cells assessed as VEGF mRNA level at 9 nM after 48 hrs by RT-PCR method (reference value: 100%). The class given is functional. The procedure, abridged:
as §1

Experiment [5] concerns HT-29. The experiment can be described thus: Downregulation of hTERT gene expression in human HT-29 cells assessed as hTERT mRNA level at 9 nM after 48 hrs by RT-PCR method (reference value: 100%). In kind it is functional. The method, boiled down:
as §1

A further experiment deals with HEK293. The experiment can be described thus: Antiproliferative activity against HEK293 cells after 2 days by MTT assay. The class given is ADME, cell-based. The conditions noted are these: Homo sapiens, HEK293, 48 h.
Experiment [6] has as its system A549. The experiment can be described thus: Cell cycle arrest in human A549 cells assessed as accumulation at G0/G1 phase at 20 nM after 24 hrs by propidium iodide staining based flow cytometry (reference value: 73 +/- 3%). In kind it is functional. The procedure, abridged:
(§2)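 A549 cells maintained in DMEM (1 g/L glucose, 2 mM glutamine, penicillin/streptomycin/amphotericin B, 10% FBS) and treated for 24 h. Cells were then fixed, RNase-treated and stained with propidium iodide. DNA content was measured by flow cytometry to give cell-cycle phase distribution, including a sub-G1 peak. Data are means (±SD) of two experiments.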

Experiment [7] deals with HT-29. Description: Antiproliferative activity against human HT-29 cells after 2 days by MTT assay. The class given is functional, cell-based. The conditions noted are these: HT-29, 48 h.
Experiment [8] relates to A549. The experiment can be described thus: Cell cycle arrest in human A549 cells assessed as accumulation at G2/M phase at 20 nM after 24 hrs by propidium iodide staining based flow cytometry (reference value: 11 +/- 4%). The class given is functional. The procedure, abridged:
as §2

The subject of another experiment is MCF7. The experiment can be described thus: Antiproliferative activity against human MCF7 cells after 2 days by MTT assay. The class given is functional, cell-based. The following applies: MCF7, 48 h.
Experiment [9] has as its system A549. Description: Cell cycle arrest in human A549 cells assessed as accumulation at G2/M phase at 3 nM after 24 hrs by propidium iodide staining based flow cytometry. The class given is functional. The method, boiled down: as §2
In experiment [10] the test system is A549. Description: Cell cycle arrest in human A549 cells assessed as accumulation at S phase at 20 nM after 24 hrs by propidium iodide staining based flow cytometry (reference value: 15 +/- 6%). The class given is functional. The method, boiled down: as §2
Experiment [11] relates to A549. Description: Cell cycle arrest in human A549 cells assessed as accumulation at sub-G0 phase at 20 nM after 24 hrs by propidium iodide staining based flow cytometry (reference value: 2 +/- 1%). The class given is functional. The method, boiled down: as §2
The subject of experiment [12] is HT-29. Description: Inhibition of VEGF protein secretion in human HT-29 cells assessed as VEGF protein level at 0.5 nM after 48 hrs by ELISA (reference value: 100%). Also on record: scale not given: the % may be the effect or the level left. The class given is functional.
For experiment [13], the system named is HT-29. The experiment can be described thus: Downregulation of c-Myc gene expression in human HT-29 cells assessed as c-Myc mRNA level at 0.5 nM after 48 hrs by RT-PCR method (reference value: 100%). In kind it is functional. The procedure, abridged:
as §1

The subject of experiment [14] is HT-29. The experiment can be described thus: Downregulation of VEGF gene expression in human HT-29 cells assessed as VEGF mRNA level at 0.5 nM after 48 hrs by RT-PCR method (reference value: 100%). In kind it is functional. The method, boiled down: as §1
For experiment [15], the system named is HT-29. The experiment can be described thus: Downregulation of hTERT gene expression in human HT-29 cells assessed as hTERT mRNA level at 0.5 nM after 48 hrs by RT-PCR method (reference value: 100%). The class given is functional. The method, boiled down:
as §1

Consider `COc1cc2c(c(OC)c1OC)-c1ccc(OC)c(=O)cc1[C@@H](NC(=O)c1ccc(Br)cc1)CC2`, for which the Activity in the experiment on HT-29 [1] is given as 41%; in the experiment on HT-29 [3], 62%; with HT-29 [4], 37%; in the experiment on HT-29 [5], above 100%; with A549 [6] it was 25%; with A549 [8], 56%. Also, the values for the Activity in the experiment on A549 [10] and in the experiment on A549 [11] were 16% and 4%, respectively. For the same compound, the IC50 in the experiment on A549 [2] was determined as 4.2 nM; in the experiment on HEK293 it was 7.8 nM; in the experiment with HT-29 [7] it was 11.4 nM; in the experiment on MCF7, 8.9 nM. For the same compound, the outcome with A549 [9] was Active.

For `COc1cc2c(c(OC)c1OC)-c1ccc(OC)c(=O)cc1[C@@H](NC(=O)c1cccc(Br)c1)CC2`, the Activity amounted to 79% in the experiment on HT-29 [12]; 34% in the experiment with HT-29 [13]; 61% in the experiment with HT-29 [14]; 29% with A549 [6]; 51% in the experiment on A549 [8]; 16% with A549 [10]. The Activity in the experiment on A549 [11] came out at 4%; with HT-29 [15] it was 91%. For the same compound, the IC50 in the experiment on A549 [2] stood at 14 nM; with HEK293, 1.1 nM; in the experiment with HT-29 [7] it was 0.56 nM; in the experiment with MCF7 it was 0.363 nM. Also, the outcome in the experiment with A549 [9] was Active.
